The compounds below were run on Hepatitis C virus (assay: Antiviral activity against Hepatitis C virus subtype 1b expressing NS3 D168I mutant infected in HuH7 cells after 48 hrs by luciferase reporter assay). Conditions: genotype 1b, Huh-7, 48 h.
Assay type: functional, organism-based, Hepacivirus hominis
Procedure, shortened: (§1)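 Genotype 1b con1 subgenomic bicistronic replicon (clone ET) with luciferase reporter and adaptive mutations E1202G, T1280I, K1846T, carrying site-directed NS3 single or double mutations. 10 μg wild-type or mutant replicon RNA electroporated into Huh7-lunet cells, seeded 4,000 cells/well over a nine-point inhibitor dilution series, 48 h at 37°C, 5% CO2, then luminescence read. EC50 taken as median of individual experiments; fold change relative to parental replicon EC50.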

Compound | EC50 [µM]
COc1ccc2c(O[C@@H]3C[C@H]4C(=O)N[C@]5(C(=O)O)C[C@H]5/C=C\CCCCC[C@H](NC(=O)OC5CCCC5)C(=O)N4C3)cc(-c3csc(NC(C)C)n3)nc2c1 [CILUPREVIR] | 20.7

Each compound was assayed on Hepatitis C virus (assay: Antiviral activity against Hepatitis C virus subtype 1b expressing NS3 F43S and D168E mutant infected in HuH7 cells after 48 hrs by luciferase reporter assay). Conditions: genotype 1b, Huh-7, 48 h.
Assay type: functional, organism-based, Hepacivirus hominis
Procedure, shortened: as §1

Compound | EC50 [nM]
COc1ccc2c(O[C@@H]3C[C@H]4C(=O)N[C@]5(C(=O)O)C[C@H]5/C=C\CCCCC[C@H](NC(=O)OC5CCCC5)C(=O)N4C3)cc(-c3csc(NC(C)C)n3)nc2c1 [CILUPREVIR] | 5.8

What follows are compounds tested on Hepatitis C virus (assay: Antiviral activity against Hepatitis C virus subtype 1b expressing NS3 Q80R and D168E mutant infected in HuH7 cells after 48 hrs by luciferase reporter assay). Conditions: genotype 1b, Huh-7, 48 h.
Assay type: functional, organism-based, Hepacivirus hominis
Procedure, shortened: as §1

Compound | EC50 [nM]
COc1ccc2c(O[C@@H]3C[C@H]4C(=O)N[C@]5(C(=O)O)C[C@H]5/C=C\CCCCC[C@H](NC(=O)OC5CCCC5)C(=O)N4C3)cc(-c3csc(NC(C)C)n3)nc2c1 [CILUPREVIR] | 87

What follows are compounds tested on Hepatitis C virus (assay: Antiviral activity against Hepatitis C virus subtype 1b expressing NS3 Q80R and D168A mutant infected in HuH7 cells after 48 hrs by luciferase reporter assay). Conditions: genotype 1b, Huh-7, 48 h.
Assay type: functional, organism-based, Hepacivirus hominis
Procedure, shortened: as §1

Compound | EC50 [nM]
COc1ccc2c(O[C@@H]3C[C@H]4C(=O)N[C@]5(C(=O)O)C[C@H]5/C=C\CCCCC[C@H](NC(=O)OC5CCCC5)C(=O)N4C3)cc(-c3csc(NC(C)C)n3)nc2c1 [CILUPREVIR] | 1040

The compounds below were run on Hepatitis C virus (assay: Ratio of EC50 for Hepatitis C virus subtype 1b expressing NS3 V36 M mutant to EC50 for Hepatitis C virus subtype 1b expressing WT NS3 infected in HuH7 cells after 48 hrs by luciferase reporter assay). Conditions: not given.
Assay type: functional, Hepacivirus hominis, genotype 1b, Huh-7
Procedure, shortened: (§2)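 Transient replicon assay: site-directed single or multiple NS3 mutations engineered into genotype 1b (con1, clone ET) subgenomic bicistronic replicon with luciferase reporter and adaptive mutations E1202G, T1280I, K1846T. Huh7-lunet cells electroporated with 10 μg wild-type or mutant replicon RNA, seeded 4,000 cells/well with nine-point inhibitor dilution; 48 h, 37°C, 5% CO2; luminescence read-out. EC50 as median of individual experiments; fold change versus parental replicon EC50.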

Compound | Ratio EC50
COc1ccc2c(O[C@@H]3C[C@H]4C(=O)N[C@]5(C(=O)O)C[C@H]5/C=C\CCCCC[C@H](NC(=O)OC5CCCC5)C(=O)N4C3)cc(-c3csc(NC(C)C)n3)nc2c1 [CILUPREVIR] | 1.2

Each compound was assayed on Hepatitis C virus (assay: Ratio of EC50 for Hepatitis C virus subtype 1b expressing NS3 F43S mutant to EC50 for Hepatitis C virus subtype 1b expressing WT NS3 infected in HuH7 cells after 48 hrs by luciferase reporter assay). Conditions: not given.
Assay type: functional, Hepacivirus hominis, genotype 1b, Huh-7
Procedure, shortened: as §2

Compound | Ratio EC50
COc1ccc2c(O[C@@H]3C[C@H]4C(=O)N[C@]5(C(=O)O)C[C@H]5/C=C\CCCCC[C@H](NC(=O)OC5CCCC5)C(=O)N4C3)cc(-c3csc(NC(C)C)n3)nc2c1 [CILUPREVIR] | 0.9

What follows are compounds tested on Hepatitis C virus (assay: Ratio of EC50 for Hepatitis C virus subtype 1b expressing NS3 F43I mutant to EC50 for Hepatitis C virus subtype 1b expressing WT NS3 infected in HuH7 cells after 48 hrs by luciferase reporter assay). Conditions: not given.
Assay type: functional, Hepacivirus hominis, genotype 1b, Huh-7
Procedure, shortened: as §2

Compound | Ratio EC50
COc1ccc2c(O[C@@H]3C[C@H]4C(=O)N[C@]5(C(=O)O)C[C@H]5/C=C\CCCCC[C@H](NC(=O)OC5CCCC5)C(=O)N4C3)cc(-c3csc(NC(C)C)n3)nc2c1 [CILUPREVIR] | 0.5

What follows are compounds tested on Hepatitis C virus (assay: Ratio of EC50 for Hepatitis C virus subtype 1b expressing NS3 F43V mutant to EC50 for Hepatitis C virus subtype 1b expressing WT NS3 infected in HuH7 cells after 48 hrs by luciferase reporter assay). Conditions: not given.
Assay type: functional, Hepacivirus hominis, genotype 1b, Huh-7
Procedure, shortened: as §2

Compound | Ratio EC50
COc1ccc2c(O[C@@H]3C[C@H]4C(=O)N[C@]5(C(=O)O)C[C@H]5/C=C\CCCCC[C@H](NC(=O)OC5CCCC5)C(=O)N4C3)cc(-c3csc(NC(C)C)n3)nc2c1 [CILUPREVIR] | 0.5

These compounds were tested on Hepatitis C virus (assay: Ratio of EC50 for Hepatitis C virus subtype 1b expressing NS3 Q80L mutant to EC50 for Hepatitis C virus subtype 1b expressing WT NS3 infected in HuH7 cells after 48 hrs by luciferase reporter assay). Conditions: not given.
Assay type: functional, Hepacivirus hominis, genotype 1b, Huh-7
Procedure, shortened: as §2

Compound | Ratio EC50
COc1ccc2c(O[C@@H]3C[C@H]4C(=O)N[C@]5(C(=O)O)C[C@H]5/C=C\CCCCC[C@H](NC(=O)OC5CCCC5)C(=O)N4C3)cc(-c3csc(NC(C)C)n3)nc2c1 [CILUPREVIR] | 1.2

The compounds below were run on Hepatitis C virus (assay: Ratio of EC50 for Hepatitis C virus subtype 1b expressing NS3 R155M mutant to EC50 for Hepatitis C virus subtype 1b expressing WT NS3 infected in HuH7 cells after 48 hrs by luciferase reporter assay). Conditions: not given.
Assay type: functional, Hepacivirus hominis, genotype 1b, Huh-7
Procedure, shortened: as §2

Compound | Ratio EC50
COc1ccc2c(O[C@@H]3C[C@H]4C(=O)N[C@]5(C(=O)O)C[C@H]5/C=C\CCCCC[C@H](NC(=O)OC5CCCC5)C(=O)N4C3)cc(-c3csc(NC(C)C)n3)nc2c1 [CILUPREVIR] | 68

The compounds below were run on Hepatitis C virus (assay: Ratio of EC50 for Hepatitis C virus subtype 1b expressing NS3 R155T mutant to EC50 for Hepatitis C virus subtype 1b expressing WT NS3 infected in HuH7 cells after 48 hrs by luciferase reporter assay). Conditions: not given.
Assay type: functional, Hepacivirus hominis, genotype 1b, Huh-7
Procedure, shortened: as §2

Compound | Ratio EC50
COc1ccc2c(O[C@@H]3C[C@H]4C(=O)N[C@]5(C(=O)O)C[C@H]5/C=C\CCCCC[C@H](NC(=O)OC5CCCC5)C(=O)N4C3)cc(-c3csc(NC(C)C)n3)nc2c1 [CILUPREVIR] | 562

The compounds below were run on Hepatitis C virus (assay: Ratio of EC50 for Hepatitis C virus subtype 1b expressing NS3 R155G mutant to EC50 for Hepatitis C virus subtype 1b expressing WT NS3 infected in HuH7 cells after 48 hrs by luciferase reporter assay). Conditions: not given.
Assay type: functional, Hepacivirus hominis, genotype 1b, Huh-7
Procedure, shortened: as §2

Compound | Ratio EC50
COc1ccc2c(O[C@@H]3C[C@H]4C(=O)N[C@]5(C(=O)O)C[C@H]5/C=C\CCCCC[C@H](NC(=O)OC5CCCC5)C(=O)N4C3)cc(-c3csc(NC(C)C)n3)nc2c1 [CILUPREVIR] | 811

These compounds were tested on Hepatitis C virus (assay: Ratio of EC50 for Hepatitis C virus subtype 1b expressing NS3 D168N mutant to EC50 for Hepatitis C virus subtype 1b expressing WT NS3 infected in HuH7 cells after 48 hrs by luciferase reporter assay). Conditions: not given.
Assay type: functional, Hepacivirus hominis, genotype 1b, Huh-7
Procedure, shortened: as §2

Compound | Ratio EC50
COc1ccc2c(O[C@@H]3C[C@H]4C(=O)N[C@]5(C(=O)O)C[C@H]5/C=C\CCCCC[C@H](NC(=O)OC5CCCC5)C(=O)N4C3)cc(-c3csc(NC(C)C)n3)nc2c1 [CILUPREVIR] | 12

Each compound was assayed on Hepatitis C virus (assay: Ratio of EC50 for Hepatitis C virus subtype 1b expressing NS3 D168E mutant to EC50 for Hepatitis C virus subtype 1b expressing WT NS3 infected in HuH7 cells after 48 hrs by luciferase reporter assay). Conditions: not given.
Assay type: functional, Hepacivirus hominis, genotype 1b, Huh-7
Procedure, shortened: as §2

Compound | Ratio EC50
COc1ccc2c(O[C@@H]3C[C@H]4C(=O)N[C@]5(C(=O)O)C[C@H]5/C=C\CCCCC[C@H](NC(=O)OC5CCCC5)C(=O)N4C3)cc(-c3csc(NC(C)C)n3)nc2c1 [CILUPREVIR] | 65

What follows are compounds tested on Hepatitis C virus (assay: Ratio of EC50 for Hepatitis C virus subtype 1b expressing NS3 F43S and D168E mutant to EC50 for Hepatitis C virus subtype 1b expressing WT NS3 infected in HuH7 cells after 48 hrs by luciferase reporter assay). Conditions: not given.
Assay type: functional, Hepacivirus hominis, genotype 1b, Huh-7
Procedure, shortened: as §2

Compound | Ratio EC50
COc1ccc2c(O[C@@H]3C[C@H]4C(=O)N[C@]5(C(=O)O)C[C@H]5/C=C\CCCCC[C@H](NC(=O)OC5CCCC5)C(=O)N4C3)cc(-c3csc(NC(C)C)n3)nc2c1 [CILUPREVIR] | 12
